Results from ChEMBL document CHEMBL1155459, “On-bead screening of a combinatorial fumaric acid derived peptide library yields antiplasmodial cysteine protease inhibitors with unusual peptide sequences” (J Med Chem, 2009).
Square brackets hold non-standard residues; d marks the D form. Peptide text beside a SMILES is read from it. * marks the point of attachment. Fumaroyl(GlyGlyPheOH) = O=C(/C=C/C(=O)*)NCC(=O)NCC(=O)N[C@@H](Cc1ccccc1)C(=O)O; Chg = N[C@H](C(=O)O)C1CCCCC1; Dap = NC[C@H](N)C(=O)O

Assays:
[1] = molecular target: Rhodesain (Trypanosoma brucei rhodesiense) (UniProt Q95PM0); assay: Inhibition of Trypanosoma brucei rhodesiense rhodesain after 12 hrs by fluorescence spectroscopy-based on-bead assay; design: concentration or dose not given beside the values; settings: concentration not given here
Method in brief: (§1)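 Library members on resin (PEGA, theoretical loading 0.40 mmol/g; added as DMSO suspension, 0.64 mM final inhibitor) preincubated with enzyme 12 h, then Cbz-Phe-Arg-AMC 40 μM added; AMC release followed by fluorescence (ex 380/em 460 nm). Kinetics compared with inhibitor-free amino-PEGA resin.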

[2] = Inhibition of Plasmodium falciparum falcipain-2 after 12 hrs by fluorescence spectroscopy-based on-bead assay; design: concentration or dose not given beside the values; settings: concentration not given here; method in brief: as §1

Sequence of Rhodesain (Trypanosoma brucei rhodesiense) (Q95PM0 1-450): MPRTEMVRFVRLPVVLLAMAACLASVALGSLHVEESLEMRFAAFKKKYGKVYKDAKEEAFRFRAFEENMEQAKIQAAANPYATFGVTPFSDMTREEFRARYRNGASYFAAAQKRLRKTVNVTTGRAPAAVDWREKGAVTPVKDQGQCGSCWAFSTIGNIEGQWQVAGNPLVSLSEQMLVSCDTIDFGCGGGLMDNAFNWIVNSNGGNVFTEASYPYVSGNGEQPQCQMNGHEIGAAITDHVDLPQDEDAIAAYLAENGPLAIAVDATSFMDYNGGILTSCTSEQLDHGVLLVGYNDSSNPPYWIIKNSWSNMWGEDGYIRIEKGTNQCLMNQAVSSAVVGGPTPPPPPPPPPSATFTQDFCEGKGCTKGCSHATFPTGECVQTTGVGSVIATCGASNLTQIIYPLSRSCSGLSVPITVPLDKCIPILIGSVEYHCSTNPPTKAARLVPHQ

Compound	inhibition [1] [%]	inhibition [2] [%]
CC(C)[C@H](NC(=O)[C@@H](NC(=O)[C@@H](NC(=O)[C@H](CC(N)=O)NC(=O)/C=C/C(=O)NCC(=O)NCC(=O)N[C@@H](Cc1ccccc1)C(=O)O)c1ccccc1)C(C)C)C(N)=O (HELM PEPTIDE1{[O=C(/C=C/C(=O)[*:2])NCC(=O)NCC(=O)N[C@@H](Cc1ccccc1)C(=O)O].N.[Phg].V.V.[am]}$$$$V2.0)	45	50
CC(C)[C@H](NC(=O)[C@H](C)NC(=O)[C@H](Cc1ccccc1)NC(=O)[C@H](C)NC(=O)/C=C/C(=O)NCC(=O)NCC(=O)N[C@@H](Cc1ccccc1)C(=O)O)C(N)=O (HELM PEPTIDE1{[O=C(/C=C/C(=O)[*:2])NCC(=O)NCC(=O)N[C@@H](Cc1ccccc1)C(=O)O].A.F.A.V.[am]}$$$$V2.0)	45	44
CC(C)[C@H](NC(=O)[C@@H](NC(=O)[C@@H](NC(=O)[C@H](C)NC(=O)/C=C/C(=O)NCC(=O)NCC(=O)N[C@@H](Cc1ccccc1)C(=O)O)c1ccccc1)C(C)C)C(N)=O (HELM PEPTIDE1{[O=C(/C=C/C(=O)[*:2])NCC(=O)NCC(=O)N[C@@H](Cc1ccccc1)C(=O)O].A.[Phg].V.V.[am]}$$$$V2.0)	36	56
CC(C)[C@H](NC(=O)[C@H](C)NC(=O)[C@H](Cc1ccccc1)NC(=O)[C@H](CCC(N)=O)NC(=O)/C=C/C(=O)N[C@@H](C)C(=O)NCC(=O)N[C@@H](Cc1ccccc1)C(=O)O)C(N)=O (HELM PEPTIDE1{[C[C@H](NC(=O)/C=C/C(=O)[*:2])C(=O)NCC(=O)N[C@@H](Cc1ccccc1)C(=O)O].Q.F.A.V.[am]}$$$$V2.0)	30	25
CC(C)C[C@H](NC(=O)[C@H](Cc1ccccc1)NC(=O)/C=C/C(=O)N[C@@H](C)C(=O)NCC(=O)N[C@@H](Cc1ccccc1)C(=O)O)C(=O)N[C@@H](CC(C)C)C(=O)N[C@H](C(N)=O)C(C)C (HELM PEPTIDE1{[C[C@H](NC(=O)/C=C/C(=O)[*:2])C(=O)NCC(=O)N[C@@H](Cc1ccccc1)C(=O)O].F.L.L.V.[am]}$$$$V2.0)	69	62
CC(C)[C@H](NC(=O)[C@@H](NC(=O)[C@@H](NC(=O)[C@H](CC(N)=O)NC(=O)/C=C/C(=O)N[C@@H](C)C(=O)NCC(=O)N[C@@H](Cc1ccccc1)C(=O)O)c1ccccc1)C(C)C)C(N)=O (HELM PEPTIDE1{[C[C@H](NC(=O)/C=C/C(=O)[*:2])C(=O)NCC(=O)N[C@@H](Cc1ccccc1)C(=O)O].N.[Phg].V.V.[am]}$$$$V2.0)	37	51
CC(C)[C@H](NC(=O)[C@H](C)NC(=O)[C@@H](NC(=O)[C@H](CC(N)=O)NC(=O)/C=C/C(=O)N[C@@H](C)C(=O)NCC(=O)N[C@@H](Cc1ccccc1)C(=O)O)C1CCCCC1)C(N)=O (HELM PEPTIDE1{[C[C@H](NC(=O)/C=C/C(=O)[*:2])C(=O)NCC(=O)N[C@@H](Cc1ccccc1)C(=O)O].N.[O=C([C@@H](N[*:1])C1CCCCC1)[*:2]].A.V.[am]}$$$$V2.0)	36	45
CC(C)[C@H](NC(=O)[C@@H](NC(=O)[C@H](Cc1ccccc1)NC(=O)[C@H](CC(N)=O)NC(=O)/C=C/C(=O)N[C@@H](C)C(=O)NCC(=O)N[C@@H](Cc1ccccc1)C(=O)O)C(C)C)C(N)=O (HELM PEPTIDE1{[C[C@H](NC(=O)/C=C/C(=O)[*:2])C(=O)NCC(=O)N[C@@H](Cc1ccccc1)C(=O)O].N.F.V.V.[am]}$$$$V2.0)	53	54
CC(C)C[C@H](NC(=O)[C@@H](NC(=O)[C@H](Cc1ccccc1)NC(=O)/C=C/C(=O)N[C@@H](C)C(=O)NCC(=O)N[C@@H](Cc1ccccc1)C(=O)O)c1ccccc1)C(=O)N[C@H](C(N)=O)C(C)C (HELM PEPTIDE1{[C[C@H](NC(=O)/C=C/C(=O)[*:2])C(=O)NCC(=O)N[C@@H](Cc1ccccc1)C(=O)O].F.[Phg].L.V.[am]}$$$$V2.0)	68	53
CC(C)C[C@H](NC(=O)[C@H](CC(N)=O)NC(=O)/C=C/C(=O)N[C@@H](C)C(=O)NCC(=O)N[C@@H](Cc1ccccc1)C(=O)O)C(=O)N[C@@H](CC(C)C)C(=O)N[C@H](C(N)=O)C(C)C (HELM PEPTIDE1{[C[C@H](NC(=O)/C=C/C(=O)[*:2])C(=O)NCC(=O)N[C@@H](Cc1ccccc1)C(=O)O].N.L.L.V.[am]}$$$$V2.0)	59	57
CC(C)C[C@H](NC(=O)[C@H](Cc1ccccc1)NC(=O)[C@H](C)NC(=O)/C=C/C(=O)NCC(=O)NCC(=O)N[C@@H](Cc1ccccc1)C(=O)O)C(=O)N[C@H](C(N)=O)C(C)C (HELM PEPTIDE1{[O=C(/C=C/C(=O)[*:2])NCC(=O)NCC(=O)N[C@@H](Cc1ccccc1)C(=O)O].A.F.L.V.[am]}$$$$V2.0)	67	68
CC(C)C[C@H](NC(=O)[C@@H](NC(=O)[C@H](C)NC(=O)/C=C/C(=O)N[C@@H](C)C(=O)NCC(=O)N[C@@H](Cc1ccccc1)C(=O)O)c1ccccc1)C(=O)N[C@H](C(N)=O)C(C)C (HELM PEPTIDE1{[C[C@H](NC(=O)/C=C/C(=O)[*:2])C(=O)NCC(=O)N[C@@H](Cc1ccccc1)C(=O)O].A.[Phg].L.V.[am]}$$$$V2.0)	72	55
CC(C)C[C@H](NC(=O)[C@H](Cc1ccccc1)NC(=O)[C@H](CCC(N)=O)NC(=O)/C=C/C(=O)NCC(=O)NCC(=O)N[C@@H](Cc1ccccc1)C(=O)O)C(=O)N[C@H](C(N)=O)C(C)C (HELM PEPTIDE1{[O=C(/C=C/C(=O)[*:2])NCC(=O)NCC(=O)N[C@@H](Cc1ccccc1)C(=O)O].Q.F.L.V.[am]}$$$$V2.0)	57	62
CC(C)C[C@H](NC(=O)[C@H](Cc1ccccc1)NC(=O)[C@H](Cc1ccccc1)NC(=O)/C=C/C(=O)N[C@@H](C)C(=O)NCC(=O)N[C@@H](Cc1ccccc1)C(=O)O)C(=O)N[C@H](C(N)=O)C(C)C (HELM PEPTIDE1{[C[C@H](NC(=O)/C=C/C(=O)[*:2])C(=O)NCC(=O)N[C@@H](Cc1ccccc1)C(=O)O].F.F.L.V.[am]}$$$$V2.0)	54	47
CC(C)[C@H](NC(=O)[C@@H](NC(=O)[C@@H](NC(=O)[C@H](CC(N)=O)NC(=O)/C=C/C(=O)N[C@@H](C)C(=O)NCC(=O)N[C@@H](Cc1ccccc1)C(=O)O)C1CCCCC1)C(C)C)C(N)=O (HELM PEPTIDE1{[C[C@H](NC(=O)/C=C/C(=O)[*:2])C(=O)NCC(=O)N[C@@H](Cc1ccccc1)C(=O)O].N.[O=C([C@@H](N[*:1])C1CCCCC1)[*:2]].V.V.[am]}$$$$V2.0)	50	62
CC(C)[C@H](NC(=O)[C@@H](NC(=O)[C@@H](NC(=O)[C@H](C)NC(=O)/C=C/C(=O)N[C@@H](C)C(=O)NCC(=O)N[C@@H](Cc1ccccc1)C(=O)O)C1CCCCC1)C(C)C)C(N)=O (HELM PEPTIDE1{[C[C@H](NC(=O)/C=C/C(=O)[*:2])C(=O)NCC(=O)N[C@@H](Cc1ccccc1)C(=O)O].A.[O=C([C@@H](N[*:1])C1CCCCC1)[*:2]].V.V.[am]}$$$$V2.0)	34	57
CC(=O)NC[C@H](NC(=O)/C=C/C(=O)NCC(=O)NCC(=O)N[C@@H](Cc1ccccc1)C(=O)O)C(=O)N[C@H](C(=O)N[C@@H](CC(C)C)C(=O)N[C@H](C(N)=O)C(C)C)C1CCCCC1 ({Fumaroyl(GlyGlyPheOH)}-[Dap](Ac)[Chg]LV-NH2)	75	26
CC[C@H](C)[C@H](NC(=O)[C@H](CNC(C)=O)NC(=O)/C=C/C(=O)NCC(=O)NCC(=O)N[C@@H](Cc1ccccc1)C(=O)O)C(=O)N[C@@H](C)C(=O)N[C@H](C(N)=O)C(C)C (HELM PEPTIDE1{[O=C(/C=C/C(=O)[*:2])NCC(=O)NCC(=O)N[C@@H](Cc1ccccc1)C(=O)O].[O=C([C@H](CN[*:3])N[*:1])[*:2]].I.A.V.[am]}|PEPTIDE2{[ac]}$PEPTIDE1,PEPTIDE2,2:R3-1:R2$$$V2.0)	29	29
CC[C@H](C)[C@H](NC(=O)[C@H](CC(N)=O)NC(=O)/C=C/C(=O)NCC(=O)NCC(=O)N[C@@H](Cc1ccccc1)C(=O)O)C(=O)N[C@@H](CC(C)C)C(=O)N[C@H](C(N)=O)C(C)C (HELM PEPTIDE1{[O=C(/C=C/C(=O)[*:2])NCC(=O)NCC(=O)N[C@@H](Cc1ccccc1)C(=O)O].N.I.L.V.[am]}$$$$V2.0)	68	61
CC[C@H](C)[C@H](NC(=O)[C@H](CC(N)=O)NC(=O)/C=C/C(=O)N[C@@H](C)C(=O)NCC(=O)N[C@@H](Cc1ccccc1)C(=O)O)C(=O)N[C@H](C(=O)N[C@H](C(N)=O)C(C)C)C(C)C (HELM PEPTIDE1{[C[C@H](NC(=O)/C=C/C(=O)[*:2])C(=O)NCC(=O)N[C@@H](Cc1ccccc1)C(=O)O].N.I.V.V.[am]}$$$$V2.0)	21	33
CC(C)C[C@H](NC(=O)[C@H](CCC(N)=O)NC(=O)/C=C/C(=O)N[C@@H](C)C(=O)NCC(=O)N[C@@H](Cc1ccccc1)C(=O)O)C(=O)N[C@@H](CC(C)C)C(=O)N[C@H](C(N)=O)C(C)C (HELM PEPTIDE1{[C[C@H](NC(=O)/C=C/C(=O)[*:2])C(=O)NCC(=O)N[C@@H](Cc1ccccc1)C(=O)O].Q.L.L.V.[am]}$$$$V2.0)	56	55
CC(C)[C@H](NC(=O)[C@@H](NC(=O)[C@H](Cc1ccccc1)NC(=O)[C@H](C)NC(=O)/C=C/C(=O)NCC(=O)NCC(=O)N[C@@H](Cc1ccccc1)C(=O)O)C(C)C)C(N)=O (HELM PEPTIDE1{[O=C(/C=C/C(=O)[*:2])NCC(=O)NCC(=O)N[C@@H](Cc1ccccc1)C(=O)O].A.F.V.V.[am]}$$$$V2.0)	48	27
CC(C)[C@H](NC(=O)[C@@H](NC(=O)[C@@H](NC(=O)[C@H](CCC(N)=O)NC(=O)/C=C/C(=O)NCC(=O)NCC(=O)N[C@@H](Cc1ccccc1)C(=O)O)c1ccccc1)C(C)C)C(N)=O (HELM PEPTIDE1{[O=C(/C=C/C(=O)[*:2])NCC(=O)NCC(=O)N[C@@H](Cc1ccccc1)C(=O)O].Q.[Phg].V.V.[am]}$$$$V2.0)	45	63
